30 compounds from ChEMBL document CHEMBL3085707, “Solution-phase microwave assisted parallel synthesis of N,N'-disubstituted thioureas derived from benzoic acid: biological evaluation and molecular docking studies” (Eur J Med Chem, 2013) can be followed below.

One test relates to Aspergillus niger. In words: Antifungal activity against Aspergillus niger after 24 to 48 hrs by agar well diffusion method. Type of test: functional. The essentials: (§1)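 Agar well diffusion: 20 mL inoculum added to molten potato dextrose agar and pour-plated, with 6 mm wells cut by cork borer after setting. Inhibition zone measured in mm and scored from + (<1 mm) to ++++ (>6 mm). 2% DMSO in screen medium was the negative control; fluconazole and terbinafine were separate positive controls.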
For orientation: In agar diffusion tests the substance spreads into inoculated agar from a disc or well.

The subject of a further test is Candida tropicalis. The test is described as follows: Antifungal activity against Candida tropicalis after 24 to 48 hrs by agar well diffusion method. Type of test: functional. Put shortly:
as §1

For test [1], the system named is Radical scavenging activity. In words: Antioxidant activity assessed as DPPH free radical scavenging activity at 1 mM after 30 mins. Type of test: functional.
A further test concerns Aspergillus flavus. The test is described as follows: Antifungal activity against Aspergillus flavus after 24 to 48 hrs by agar well diffusion method. It is filed as functional. The essentials:
as §1

The subject of the next test is Saccharomyces cerevisiae. The test is described as follows: Antifungal activity against Saccharomyces cerevisiae after 24 to 48 hrs by agar well diffusion method. Type of test: functional. The essentials: as §1
The next test deals with Urease (Canavalia ensiformis, UniProt P07374). The test is described as follows: Inhibition of jack bean urease assessed as ammonia production after 30 mins by indophenol method. The essentials: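 Indophenol (Weatherburn) ammonia read-out. Enzyme (5 U/mL) and test compound in buffer of 100 mM urea, 1 mM EDTA, 10 mM K2HPO4 and 10 mM […] at pH 8.2, incubated 30 min at 37 °C. Phenol and alkali reagents (NaOH, 0.1% active chloride NaOCl) then added; absorbance read by microplate reader. Run in triplicate; thiourea and acetohydroxamic acid as reference inhibitors.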
Chain of Urease (P07374 whole entry): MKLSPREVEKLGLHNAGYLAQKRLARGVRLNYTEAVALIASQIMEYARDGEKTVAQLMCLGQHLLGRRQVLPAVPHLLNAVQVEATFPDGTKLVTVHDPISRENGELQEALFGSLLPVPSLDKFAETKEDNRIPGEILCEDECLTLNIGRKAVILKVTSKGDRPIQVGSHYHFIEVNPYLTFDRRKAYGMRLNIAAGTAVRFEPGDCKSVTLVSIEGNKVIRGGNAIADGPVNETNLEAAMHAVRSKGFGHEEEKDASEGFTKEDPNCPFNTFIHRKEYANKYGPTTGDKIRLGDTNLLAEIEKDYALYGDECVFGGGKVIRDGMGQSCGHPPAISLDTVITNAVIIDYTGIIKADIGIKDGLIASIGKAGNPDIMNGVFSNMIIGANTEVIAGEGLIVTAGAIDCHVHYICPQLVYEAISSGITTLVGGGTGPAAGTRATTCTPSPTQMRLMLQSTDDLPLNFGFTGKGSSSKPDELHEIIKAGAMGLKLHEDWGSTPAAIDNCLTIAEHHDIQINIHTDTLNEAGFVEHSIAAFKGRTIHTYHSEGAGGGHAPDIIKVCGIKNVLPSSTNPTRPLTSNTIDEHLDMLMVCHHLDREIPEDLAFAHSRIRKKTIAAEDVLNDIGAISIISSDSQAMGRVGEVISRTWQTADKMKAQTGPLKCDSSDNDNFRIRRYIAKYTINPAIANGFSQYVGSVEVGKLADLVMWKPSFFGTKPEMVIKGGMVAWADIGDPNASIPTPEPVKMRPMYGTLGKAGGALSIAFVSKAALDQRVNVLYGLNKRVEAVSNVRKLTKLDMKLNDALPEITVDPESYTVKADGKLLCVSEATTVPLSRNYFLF

For test [2], the system named is Radical scavenging activity. In words: Antioxidant activity assessed as DPPH free radical scavenging activity after 30 mins. Type of test: functional.

Molecules are shown by their SMILES. Calls of active or inactive are those of the source. No cut-off for these calls is given here.

Take `O=C(NC(=S)Nc1cccc(Cl)c1)c1ccccc1`: the “inhibition zone (IZ)” value with Aspergillus niger, in the test with Candida tropicalis, in the test with Aspergillus flavus and in the test with Saccharomyces cerevisiae was less than 1 mm each time. Also, the inhibition in test [1] worked out at 21%. Further, on Urease, the IC50 was 27.3 µM.

Consider `O=C(NC(=S)Nc1ccccc1Cl)c1ccccc1`, for which the “inhibition zone (IZ)” value with Aspergillus niger, in the test with Candida tropicalis, with Aspergillus flavus and with Saccharomyces cerevisiae was less than 1 mm each time. The inhibition in test [1] amounted to 26%. The IC50 on Urease is 41.2 µM.

In the case of `O=C(NC(=S)Nc1cccc(C(F)(F)F)c1)c1ccccc1`, the “inhibition zone (IZ)” value is on record as 3 mm with Aspergillus niger, 1 mm with Candida tropicalis, 1 mm in the test with Aspergillus flavus and 3 mm in the test with Saccharomyces cerevisiae. In addition, in test [1], the inhibition came to 34%. Also, at Urease, the IC50 amounted to 39.6 µM.

Turning to `Cc1cc(C)c(NC(=S)NC(=O)c2ccccc2)c(C)c1`, the “inhibition zone (IZ)” value in the test on Aspergillus niger is recorded as less than 1 mm; in the test on Candida tropicalis, 1 mm; with Aspergillus flavus it was 1 mm; in the test on Saccharomyces cerevisiae, less than 1 mm. For the same compound, the inhibition in test [1] stood at 24%. For the same compound, the IC50 at Urease came out at 8.11 µM.

On to `O=C(NC(=S)NCc1ccccc1)c1ccccc1`, for which the “inhibition zone (IZ)” value with Aspergillus niger, in the test on Candida tropicalis, in the test on Aspergillus flavus and in the test on Saccharomyces cerevisiae was “inactive” throughout. In addition, the inhibition in test [1] turned out to be 22%. For the same compound, at Urease, the IC50 is 27.4 µM.

For the compound `O=C(NC(=S)Nc1cccc(Cl)c1Cl)c1ccccc1`, the “inhibition zone (IZ)” value in the test with Aspergillus niger, in the test on Candida tropicalis, in the test with Aspergillus flavus and with Saccharomyces cerevisiae was less than 1 mm in each case. Also, the IC50 was determined as 29.5 µM in test [2] and 32.2 µM at Urease.

For the compound `COc1ccc(O)c(C(C)(C)C)c1.COc1ccc(O)cc1C(C)(C)C` [BUTYLATED HYDROXYANISOLE], the IC50 in test [2] was 28.2 µM.

`Cc1ccc(NC(=S)NC(=O)c2ccccc2)cc1`: the “inhibition zone (IZ)” value in the test on Aspergillus niger, in the test with Candida tropicalis, in the test with Aspergillus flavus and with Saccharomyces cerevisiae was 1 mm in each case. The values for the IC50 (in test [2]; at Urease) were 23.3 µM and 6.23 µM, respectively.

As for `CCCOC(=O)c1cc(O)c(O)c(O)c1` [PROPYL GALLATE], in test [2], the IC50 worked out at 40.8 µM.

Take `O=C(NC(=S)Nc1ccccc1C(F)(F)F)c1ccccc1`: the “inhibition zone (IZ)” value in the test on Aspergillus niger was found to be 1 mm; with Candida tropicalis it was 3 mm; with Aspergillus flavus, 3 mm; in the test with Saccharomyces cerevisiae, 1 mm. Moreover, the inhibition in test [1] stood at 38%. The concentration for half-maximal inhibition (IC50) on Urease came out at 38.2 µM.

On to `Cc1cccc(NC(=S)NC(=O)c2ccccc2)c1C`, for which the “inhibition zone (IZ)” value in the test on Aspergillus niger, in the test on Candida tropicalis, in the test on Aspergillus flavus and in the test on Saccharomyces cerevisiae was less than 1 mm in each case. Besides, the inhibition in test [1] is 27%. The IC50 at Urease came to 3.17 µM.

In the case of `O=C(NC(=S)Nc1ccc(Cl)c(Cl)c1)c1ccccc1`, the “inhibition zone (IZ)” value in the test with Aspergillus niger, in the test on Candida tropicalis, in the test on Aspergillus flavus and in the test with Saccharomyces cerevisiae was less than 1 mm throughout. Moreover, the IC50 is 70 µM in test [2] and 5.51 µM at Urease.

On to `O=C(NC(=S)Nc1cccc(F)c1)c1ccccc1`, for which the “inhibition zone (IZ)” value in the test on Aspergillus niger is on record as 1 mm; in the test on Candida tropicalis, less than 1 mm; in the test on Aspergillus flavus, less than 1 mm; in the test on Saccharomyces cerevisiae, 1 mm. In test [1], the inhibition is 38%. Moreover, the IC50 on Urease turned out to be 3.52 µM.

For `OC(Cn1cncn1)(Cn1cncn1)c1ccc(F)cc1F` [FLUCONAZOLE], the “inhibition zone (IZ)” value with Aspergillus niger, with Candida tropicalis, in the test on Aspergillus flavus and with Saccharomyces cerevisiae was 3 mm in each case.

Turning to `O=C(NC(=S)NCc1ccccc1Cl)c1ccccc1`, the “inhibition zone (IZ)” value in the test on Aspergillus niger, in the test with Candida tropicalis, in the test with Aspergillus flavus and in the test on Saccharomyces cerevisiae was less than 1 mm each time. Further, in test [1], the inhibition was found to be 36%. Moreover, on Urease, the IC50 was 35.3 µM.

For the compound `O=C(NC(=S)Nc1cc(Cl)cc(Cl)c1)c1ccccc1`, the “inhibition zone (IZ)” value in the test on Aspergillus niger, in the test with Candida tropicalis, in the test on Aspergillus flavus and with Saccharomyces cerevisiae was less than 1 mm in each case. Also, the figures for the IC50 (in test [2]; on Urease) were 27 µM and 18.4 µM, respectively.

For the compound `O=C(NC(=S)Nc1ncccn1)c1ccccc1`, the “inhibition zone (IZ)” value in the test with Aspergillus niger and in the test on Saccharomyces cerevisiae was less than 1 mm each time. Also, the “inhibition zone (IZ)” value with Candida tropicalis and in the test on Aspergillus flavus was “inactive” in each case. Besides, the IC50 was found to be 276 µM in test [2] and 8.21 µM at Urease.

Regarding `O=C(NC(=S)Nc1ccc(C(F)(F)F)cc1)c1ccccc1`, the “inhibition zone (IZ)” value in the test on Aspergillus niger, with Candida tropicalis, in the test on Aspergillus flavus and in the test with Saccharomyces cerevisiae was 3 mm in each case. Also, the IC50 in test [2] is 114 µM; on Urease it was 12.2 µM.

Take `COc1cccc(NC(=S)NC(=O)c2ccccc2)c1`: the “inhibition zone (IZ)” value in the test on Aspergillus niger, in the test with Candida tropicalis, in the test with Aspergillus flavus and in the test on Saccharomyces cerevisiae was 3 mm in each case. The IC50 in test [2] turned out to be 805 µM; on Urease, 12.8 µM.

In the case of `O=C(NC(=S)Nc1ccccc1)c1ccccc1` [N-(PHENYLCARBAMOTHIOYL)BENZAMIDE], the “inhibition zone (IZ)” value in the test on Aspergillus niger, with Candida tropicalis, in the test on Aspergillus flavus and in the test with Saccharomyces cerevisiae was “inactive” each time. The results for the half-maximal inhibitory concentration (IC50) (in test [2]; at Urease) were 769 µM and 14.1 µM, respectively.

For the compound `O=C(NC(=S)NC1CCCCC1)c1ccccc1`, the “inhibition zone (IZ)” value in the test with Aspergillus niger, in the test with Candida tropicalis, with Aspergillus flavus and in the test with Saccharomyces cerevisiae was less than 1 mm in each case. For the same compound, in test [1], the inhibition was 28%. Besides, the IC50 on Urease was determined as 53.2 µM.

Turning to `O=C(NC(=S)Nc1cc(Cl)ccc1Cl)c1ccccc1`, the “inhibition zone (IZ)” value in the test with Aspergillus niger, in the test on Candida tropicalis, with Aspergillus flavus and in the test with Saccharomyces cerevisiae was less than 1 mm in each case. For the same compound, the figures for the IC50 (in test [2]; at Urease) were 30.7 µM and 4.54 µM, respectively.

As for `O=C(NC(=S)Nc1c(Cl)c(Cl)cc(Cl)c1Cl)c1ccccc1`, the “inhibition zone (IZ)” value with Aspergillus niger, with Candida tropicalis, in the test on Aspergillus flavus and in the test with Saccharomyces cerevisiae was 3 mm each time. The inhibition in test [1] was found to be 31%. For the same compound, the IC50 at Urease turned out to be 74.9 µM.

As for `O=C(NC(=S)Nc1ccc(Cl)cc1Cl)c1ccccc1`, the “inhibition zone (IZ)” value in the test with Aspergillus niger came out at 3 mm; in the test on Candida tropicalis, 1 mm; with Aspergillus flavus, 1 mm; in the test on Saccharomyces cerevisiae, 3 mm. For the same compound, the concentration for half-maximal inhibition (IC50) in test [2] came to 240 µM; on Urease it was 13.2 µM.

On to `CCCCc1ccc(NC(=S)NC(=O)c2ccccc2)cc1`, for which the “inhibition zone (IZ)” value in the test with Aspergillus niger, in the test with Candida tropicalis, with Aspergillus flavus and in the test with Saccharomyces cerevisiae was less than 1 mm each time. For the same compound, the results for the IC50 (in test [2]; on Urease) were 676 µM and 47.2 µM, respectively.

As to `NC(N)=S` [THIOUREA], on Urease, the half-maximal inhibitory concentration (IC50) was found to be 22.3 µM.

In the case of `O=C(NC(=S)Nc1ccc(F)cc1)c1ccccc1`, the “inhibition zone (IZ)” value in the test with Aspergillus niger, in the test with Candida tropicalis, with Aspergillus flavus and in the test on Saccharomyces cerevisiae was 3 mm each time. Further, the inhibition in test [1] is 31%. In addition, at Urease, the IC50 turned out to be 41.2 µM.

For `O=C(NC(=S)Nc1c(Cl)cccc1Cl)c1ccccc1`, the “inhibition zone (IZ)” value with Aspergillus niger, with Candida tropicalis, with Aspergillus flavus and in the test on Saccharomyces cerevisiae was 1 mm throughout. Besides, the inhibition in test [1] was 29%. Further, the IC50 at Urease came out at 4.27 µM.

With `O=C(NC(=S)Nc1ccc(Cl)cc1)c1ccccc1`, the “inhibition zone (IZ)” value with Aspergillus niger, in the test on Candida tropicalis, in the test with Aspergillus flavus and in the test with Saccharomyces cerevisiae was 1 mm throughout. For the same compound, the values for the IC50 (in test [2]; on Urease) were 265 µM and 35.3 µM, respectively.

Consider `CN(C/C=C/C#CC(C)(C)C)Cc1cccc2ccccc12` [TERBINAFINE], for which the “inhibition zone (IZ)” value in the test with Aspergillus niger, in the test with Candida tropicalis, with Aspergillus flavus and in the test on Saccharomyces cerevisiae was 3 mm throughout.

A word on the inhibition: it is the relative decrease from the control value, in per cent. Broadly, the IC50 is the concentration that inhibits the measured activity by half.
